Screening results as filed in PubChem.
NadD inh – NadD (S. aureus) enzyme inhibition; inhibition, % at 20 µM; purified NadD enzyme, colorimetric absorbance read-out; actives 0.78% (n = 360,000); in the data active = inhibition above about 26%
Myeloid diff MLP – myeloid differentiation induction; ER-HoxA9 myeloid progenitors, lysozyme-GFP differentiation, flow cytometry; calls only at 10 µM; actives 1% (n = 360,000); AID 624256;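 active = normalized GFP-positive differentiation at or above the plate's own cutoff, the solvent-only control mean plus 3 SD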;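 also: cells exposed to compound for four days before flow analysis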
Fh CTSL1 inh – counter-screen for PFM18AAP inhibitors: inhibitors of F. hepatica cathepsin L1 | recombinant F. hepatica cathepsin L1, Z-Leu-Arg-MCA fluorescence | inhibition, % at 5.96 µM | actives 0.49% (n = 300,000) | AID 1906;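 active = inhibition above the mean of all tested compounds plus 3 SD, set per screening campaign, cut at about 17% in these data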;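 also: 0% = plate median of test compound wells and 100% = 1 µM Z-Phe-Ala-diazomethylketone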
core dimer inh – HCV core protein dimerization inhibition; AID 1899; TR-FRET GST/Flag-core106 dimerization, 1536-well; actives 0.33% (n = 300,000); inhibition, % at 5 µM;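 active = inhibition above the mean of all tested compounds plus 3 SD, set per screening campaign, cut at about 45% in these data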
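Material: GST/Flag-tagged HCV core106 proteins. Incubation: 4 h, 22.5 °C incubation. Read-out basis: inhibition (%) from 671 over 617 nm ratio. Measured by: TR-FRET, excitation 340 nm, emission 617 and 671 nm.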
PP1 counter – counter-screen for PP5 inhibitors: inhibitors of human PP1-alpha. P62136. purified PP1alpha, OMFP fluorescence. inhibition, % at 6.7 µM. actives 0.9% (n = 320,000);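 active = inhibition above the mean inhibition of all tested compounds plus 3 SD, computed separately for each screening campaign, cut at about 15% in these data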
Target sequence (P62136 whole entry, looked up): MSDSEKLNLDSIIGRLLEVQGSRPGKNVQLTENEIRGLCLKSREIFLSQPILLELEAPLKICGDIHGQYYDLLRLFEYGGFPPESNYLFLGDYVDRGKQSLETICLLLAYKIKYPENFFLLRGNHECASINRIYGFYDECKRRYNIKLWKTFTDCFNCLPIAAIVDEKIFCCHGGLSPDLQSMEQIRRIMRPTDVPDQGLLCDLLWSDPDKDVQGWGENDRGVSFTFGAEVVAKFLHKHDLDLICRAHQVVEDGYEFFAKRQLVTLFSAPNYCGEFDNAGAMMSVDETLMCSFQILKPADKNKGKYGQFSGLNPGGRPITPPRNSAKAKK
PP5 inh – blocks human protein phosphatase 5 activity; actives 0.18% (n = 320,000); purified PP5c, OMFP substrate fluorescence; AID 1987; inhibition, % at 6.7 µM;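 active = inhibition above the campaign's mean inhibition across all tested compounds plus 3 SD, cut at about 9.5% in these data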;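 also: 0% = DMSO only and 100% = 100 µM cantharidin control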
Myeloid diff – myeloid differentiation induction. shares compounds with Myeloid diff MLP. ER-HoxA9 myeloid progenitors, GFP/Mac1 double-positive flow. calls only. actives 2% (n = 2,300);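 active = share of green or green-and-red cells above 9 and 9% in run 1 or 4 and 3% in run 2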
GFP autofluor – counter-screen for myeloid differentiation promoters: compound fluorescence | shares compounds with Myeloid diff MLP | ER-HoxA9 myeloid progenitors, no estrogen, GFP autofluorescence flow cytometry; vehicle wells 0%, positive control 100% | fluorescence response, % (concentration not given with the values) | actives 7.4% (n = 2,300);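 active = over 5% cells positive for green fluorescent reporter, or over 2% positive for both it and APC stain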;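 also: range taken on the double positive population between DMSO and positive control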
The depositor's hits bear a star; i = inactive; x = no result given; + = active, no number. The list is not random: actives were taken first. Their share in the collection is about 3.1%.

SMILES | NadD inh | Myeloid diff MLP | Fh CTSL1 inh | core dimer inh | PP1 counter | PP5 inh | Myeloid diff | GFP autofluor
CC(C)C(=O)N1CCCCCCN1C(=O)C(C)C | -4.0 | i | x | x | x | x | x | x
O=c1oc(-c2ccccc2)nc2c1cnn2-c1ccccc1 | 9.9 | i | -2.7 | 8.4 | -1.7 | 0.1 | x | x
O=C(OCC(=O)N1CCN(c2ccccc2)CC1)c1cc(Cl)ccc1[N+](=O)[O-] | 0.2 | i | 2.6 | 0.0 | -2.1 | 1.9 | x | x
CCN(CC(=O)NCc1ccc(Cl)cc1)C(=O)CCC(=O)c1ccc(F)cc1 | -2.9 | + | -2.1 | 1.7 | -4.2 | 0.1 | i | 0.0
COc1ccc(/C=C/C(=O)NC(C)CCc2ccccc2)cc1OC (stereo not drawn) | -5.9 | i | 0.8 | 2.4 | -0.8 | 2.1 | x | x
COc1ccc(S(=O)(=O)Nc2ccc3c(c2)C(=O)N([C@H](C)CO)C[C@H](C)[C@@H](CN(C)S(=O)(=O)c2c(C)noc2C)O3)cc1 | -3.0 | i | x | x | x | x | x | x
CC(OC(=O)/C=C/c1ccc2ccccc2n1)C(=O)Nc1ccc(S(N)(=O)=O)cc1 (stereo not drawn) | 3.5 | i | 9.6 | -1.7 | -0.2 | 0.5 | i | 0.4
COc1ccccc1-c1nnc(SCC(=O)Nc2ccc(N3CCOCC3)cc2)n1C | -1.4 | i | 3.6 | -5.0 | -1.4 | 1.4 | x | x
C=CCNc1nc2cc(-c3ccccc3OC)sc2c(=O)n1C | 0.8 | i | x | x | x | x | x | x
O=C(/C=C/c1cccc(C(F)(F)F)c1)Nc1cccc(C(F)(F)F)c1 | -3.6 | i | 0.6 | 3.9 | 4.4 | 6.3 | i | 0.0
Cc1cccc(NC(=S)N/N=C/c2ccc([N+](=O)[O-])s2)c1 | 16.5 | i | 11.6 | 10.9 | 6.1 | 3.5 | i | 61.5*
COc1ccc(NC(=O)COC(=O)c2cc3c(s2)CCC3)cc1 | -2.2 | i | x | x | 0.4 | 0.4 | x | x
COc1ccc(S(=O)(=O)N(C)C[C@H]2Oc3c(NC(=O)C4CCCCC4)cccc3C(=O)N([C@H](C)CO)C[C@@H]2C)cc1 | -4.2 | i | x | x | x | x | x | x
CCN1C(=O)[C@@H]2[C@@H](c3ccc(-c4ccc(Cl)c(Cl)c4)c(OC)c3)N3CCCC[C@@]3(C(=O)OC)[C@@H]2C1=O | 8.2 | i | 3.5 | 5.0 | -0.6 | 2.0 | x | x
c1cc(-c2cc3nc(NC4CCCCC4)ccn3n2)ccc1OCCN1CCOCC1 | -6.6 | i | x | x | x | x | i | 0.7
O=C(O)CN1C(=O)/C(=C\c2cc(Br)ccc2OCc2ccccc2Cl)SC1=S | 15.8 | i | 0.2 | 12.4 | 14.8 | 1.1 | x | x
CCCCn1c(N)c(N(CCOC)C(=O)COC(=O)CNC(=O)c2ccc(Cl)c(Cl)c2)c(=O)[nH]c1=O | 2.1 | i | x | x | x | x | x | x
Cc1ccccc1CC(=O)N1CC(C)OC(C)C1 (stereo not drawn) | -4.1 | i | -1.4 | 5.5 | -4.0 | -2.6 | x | x
O=[N+]([O-])c1cccc(NC(=S)N2CCc3ccccc32)c1 | -1.5 | i | x | x | x | x | i | 0.6
Cc1ccc(S(=O)(=O)N2CCN(C(=O)COc3ccc(Br)cc3)CC2)cc1 | -1.2 | i | x | x | 3.0 | 2.4 | x | x
COCCNC(=O)C1(C)CCCN(C(=O)c2ccccc2C(F)(F)F)C1 (stereo not drawn) | 1.6 | i | x | x | x | x | x | x
OC(c1ccccc1)(c1ccccc1)C1CCN(CCCOc2ccc3c(c2)CCCC3)CC1 | 9.9 | + | x | x | x | x | i | 0.0
O=C(NC1CC2CCC1C2)c1ccco1 (stereo not drawn) | -1.6 | i | -2.0 | 7.1 | 0.4 | 0.7 | i | 0.3
CC(C)c1ccc(/C=C(\c2nc3ccccc3[nH]2)S(=O)(=O)c2ccccc2)cc1 | 6.6 | + | 0.4 | 11.7 | 4.3 | 2.9 | i | 0.0
O=C(COc1ccc2c3c(c(=O)oc2c1)CCCC3)NCCCN1CCOCC1 | 0.5 | i | 4.2 | -12.2 | -1.4 | -0.4 | x | x
SMILES | NadD inh | Myeloid diff MLP | Fh CTSL1 inh | core dimer inh | PP1 counter | PP5 inh | Myeloid diff | GFP autofluor
CCCn1ncc(CN2CCC(C(=O)Nc3cccc(-c4cccc(F)c4)c3)CC2)c1C | -6.7 | + | -1.5 | -15.2 | 4.9 | -1.5 | i | 0.0
CC(C)NC(=O)CCc1nc2cccnc2n1-c1ccccc1 | -8.7 | i | -3.4 | -0.3 | -3.3 | -1.3 | x | x
Cc1nnc(NC(=O)CCN2C(=O)/C(=C\c3ccccc3)SC2=S)s1 | -2.3 | i | -0.8 | -1.5 | -1.8 | 2.3 | x | x
Cc1ccccc1C(=O)NCCCNC(=O)c1ccco1 | 2.5 | i | 0.2 | 0.0 | 1.9 | 1.8 | x | x
COc1ccc(CN=CC2=C(O)CNC2=O)cc1OC | -5.8 | i | 2.8 | -3.4 | -0.7 | 2.9 | i | 0.3
CCN1CCc2c(sc(NC(=S)NC(=O)c3ccco3)c2C(N)=O)C1 | -4.3 | i | 2.0 | -16.4 | -0.9 | 3.2 | i | 3.0
COc1ccc(-c2cc(C(=O)N3CCN(c4ccccc4OC)CC3)no2)cc1OC | -5.1 | i | 2.8 | -0.7 | -2.7 | 6.0 | i | 1.1
CC1=C(C(=O)Nc2ccccc2)C(c2ccco2)C(C#N)=C(SCC(=O)OC(C)C)N1 (stereo not drawn) | 4.6 | i | 0.3 | 5.3 | -1.4 | 2.9 | x | x
CCCCCCN1CCN(C2CN(Cc3cn(Cc4ccc(C)cc4)nn3)S(=O)(=O)C2)CC1 (stereo not drawn) | -3.9 | i | x | x | x | x | i | 0.0
Cc1ccc([C@@H]2C[C@H]3[C@@H](CN2S(=O)(=O)c2ccc(Cl)cc2)C(=O)C[C@@H](c2ccc(Cl)cc2)N3S(=O)(=O)c2ccccc2C)cc1 | 23.1 | i | x | x | x | x | x | x
CCCCc1nc2cc(C(=O)NC3CCOC(C)(C)C3)ccc2o1 (stereo not drawn) | -2.9 | i | 2.3 | 6.3 | -4.4 | 0.3 | x | x
CN(C(=O)c1cccc(NC(=O)Cc2ccc(NC(=O)C3CCN(C(=O)C4CC4)CC3)cc2)c1)C1CCCCC1 | 4.4 | i | x | x | x | x | i | 0.0
Cc1cccc(NS(=O)(=O)c2ccc(C)c(C(=O)NC3CCN(Cc4ccccc4)CC3)c2)c1 | 3.3 | + | x | x | x | x | i | 0.0
Cc1ccccc1S(=O)(=O)c1cc2ccccc2nc1N | 2.5 | i | 0.8 | 2.9 | -0.2 | -0.3 | i | 0.3
O=C(C1CC=CCC1)N1CCCCCC1 (stereo not drawn) | -0.7 | i | x | x | x | x | x | x
Cc1ccc2oc(=O)c3cnn(CC(=O)N4CCN(c5ccccc5)CC4)c3c2c1 | 7.1 | i | 1.4 | 11.5 | -0.2 | 0.2 | x | x
Cc1ccc(S(=O)(=O)/N=C(/Nc2ccc(O)c(C(=O)O)c2)c2ccccc2)cc1 | -1.2 | i | x | x | -5.5 | -1.1 | x | x
CCN1CCN(CCCNC(=O)CS(=O)(=O)Cc2nc(-c3cccc(OC)c3)oc2C)CC1 | 4.0 | i | 5.4 | -7.1 | -1.5 | -5.2 | i | 0.6
COCCNC(=O)c1cnn2c(C(F)F)cc(-c3ccc(C)cc3)nc12 | 10.6 | i | 1.1 | 9.1 | -2.0 | 2.8 | x | x
